The values that follow come from ChEMBL document CHEMBL4390700, “Design, synthesis and antitumour and anti-angiogenesis evaluation of 22 moscatilin derivatives” (Bioorg Med Chem, 2019).

Structures are written as SMILES. Activity calls are given as the source filed them. No cut-off for these calls is given here.

For one data set, the system named is A549. The data set can be described thus: Antiproliferative activity against human A549 cells incubated for 72 hrs by MTT assay. Type of data set: functional, cell-based. The following applies: A549, 72 h. The gist of the method:
(§1)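 5×10³ cells per well preincubated 12 h at 37 °C, 5% CO₂. Medium replaced with fresh medium containing compound at various concentrations, DMSO ≤0.1%, for 72 h at 37 °C. MTT 0.5 mg/mL final added for 2 h; formazan dissolved in DMSO, A570 read; viability expressed relative to untreated cells.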

The subject of another data set is HepG2. The data set is described as follows: Antiproliferative activity against human HepG2 cells incubated for 72 hrs by MTT assay. Type of data set: functional, cell-based. The following applies: HepG2, 72 h. Put shortly: as §1
(In general: Tetrazolium dyes change colour on reduction, which living cells bring about.)

A further data set concerns MDA-MB-231. The data set can be described thus: Antiproliferative activity against human MDA-MB-231 cells incubated for 72 hrs by MTT assay. Type of data set: functional, cell-based. The following applies: MDA-MB-231, 72 h. Put shortly: as §1
Another data set relates to MKN-45. The data set can be described thus: Antiproliferative activity against human MKN45 cells incubated for 72 hrs by MTT assay. Type of data set: functional, cell-based. The following applies: MKN-45, 72 h. Put shortly:
as §1

Data set [1] concerns HCT-116. The data set can be described thus: Antiproliferative activity against human HCT116 cells incubated for 72 hrs by MTT assay. Type of data set: functional, cell-based. The following applies: HCT-116, 72 h. Put shortly: as §1
Data set [2] can be described thus: Cytotoxicity against human NCM460 cells assessed as cell viability at 50 uM incubated for 72 hrs by MTT assay. Type of data set: cell-based. The following applies: read-out: Activity. The gist of the method:
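NCM460 colon cells exposed to compound at 0.1, 1, 2, 5, 10, 20, 30, 40 and 50 μM; viability expressed as percent. Media carried penicillin G, streptomycin and 10% FBS; culture at 37 °C, 5% CO₂.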

Data set [3] relates to HCT-116. The data set can be described thus: Induction of morphological changes in human HCT116 cells assessed as induction of tensile deformation at 1 to 10 uM incubated for 48 hrs by Hoechst 33342 staining based fluorescence microscopy. Type of data set: functional, cell-based.
The subject of data set [4] is HCT-116. The data set is described as follows: Induction of morphological changes in human HCT116 cells assessed as induction of slow growth at 1 to 10 uM incubated for 48 hrs by Hoechst 33342 staining based fluorescence microscopy. Type of data set: functional, cell-based.
Data set [5] relates to HCT-116. The data set can be described thus: Induction of morphological changes in human HCT116 cells assessed as induction of cell distortion at 1 to 10 uM incubated for 48 hrs by Hoechst 33342 staining based fluorescence microscopy. It counts as functional.
The test system of data set [6] is HCT-116. The data set can be described thus: Induction of apoptosis in human HCT116 cells assessed as induction of chromatin congregation at 1 to 10 uM incubated for 48 hrs by DAPI staining based fluorescence microscopy. It counts as functional, cell-based. The following applies: in the assay text read “Hoechst 33342” for “DAPI”. Put shortly: (§2)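 After 48 h exposure to 1, 5 or 10 μM, nuclei stained with DAPI (methods name Hoechst 33342). Chromatin condensation and nuclear pyknosis scored by fluorescence microscopy at 400× against untreated cells.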

For data set [7], the system named is HCT-116. The data set is described as follows: Induction of apoptosis in human HCT116 cells assessed as induction of […] pyknosis at 1 to 10 uM incubated for 48 hrs by DAPI staining based fluorescence microscopy. It counts as functional, cell-based. The following applies: in the assay text read “Hoechst 33342” for “DAPI”. The gist of the method:
as §2

Data set [8] concerns HCT-116. The data set can be described thus: Induction of apoptosis in human HCT116 cells assessed as early apoptotic cells level at 1 uM incubated for 48 hrs by Annexin V-FITC and propidium iodide staining based flow cytometry. It counts as functional. The gist of the method: (§3)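 HCT116 seeded 2 × 10⁵ cells/well, adhered overnight, then exposed to compound for 48 h. Annexin V-FITC/PI double staining, read by flow cytometry. Early apoptotic cells counted as Annexin V+/PI− (lower right quadrant), late apoptotic as Annexin V+/PI+ (upper right). Culture at 37 °C, 5% CO₂, medium with 10% FBS and penicillin/streptomycin, DMSO ≤0.1%.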
Background: In flow cytometry, cells or beads pass a laser one at a time.

Data set [9] has as its system HCT-116. The data set can be described thus: Induction of apoptosis in human HCT116 cells assessed as early apoptotic cells level at 5 uM incubated for 48 hrs by Annexin V-FITC and propidium iodide staining based flow cytometry. Type of data set: functional. Put shortly: (§4)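 2×10⁵ cells per well, adhered overnight, then exposed 48 h to compound at 1, 5 or 10 μM. Annexin V-FITC/PI double staining, read by flow cytometry. Annexin V+/PI− counted as early apoptotic, Annexin V+/PI+ as late. Gambogic acid 1 μM comparator.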

Data set [10] relates to HCT-116. The data set can be described thus: Induction of apoptosis in human HCT116 cells assessed as early apoptotic cells level at 10 uM incubated for 48 hrs by Annexin V-FITC and propidium iodide staining based flow cytometry. Type of data set: functional. Put shortly: as §4
Data set [11] concerns HCT-116. The data set is described as follows: Induction of apoptosis in human HCT116 cells assessed as late apoptotic cells level at 1 uM incubated for 48 hrs by Annexin V-FITC and propidium iodide staining based flow cytometry. Type of data set: functional. Put shortly: as §3
Data set [12] has as its system HCT-116. The data set can be described thus: Induction of apoptosis in human HCT116 cells assessed as late apoptotic cells level at 5 uM incubated for 48 hrs by Annexin V-FITC and propidium iodide staining based flow cytometry. It counts as functional. The gist of the method:
as §4

Data set [13] deals with HCT-116. The data set can be described thus: Induction of apoptosis in human HCT116 cells assessed as late apoptotic cells level at 10 uM incubated for 48 hrs by Annexin V-FITC and propidium iodide staining based flow cytometry. It counts as functional. The gist of the method:
as §4

The subject of data set [14] is HCT-116. The data set is described as follows: Induction of cell cycle arrest in human HCT116 cells assessed accumulation at G2/M phase at 5 uM incubated for 48 hrs by propidium iodide staining based flow cytometry (reference value: 11.88%). Type of data set: functional. Put shortly: (§5)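 2×10⁵ cells per well, adhered overnight, then treated 48 h at 5 or 10 μM. Cells fixed in cold 70% ethanol overnight, RNase A treated 30 min at 37 °C, PI stained 15 min at 4 °C. DNA content measured by flow cytometry; phase distribution compared with untreated control.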

Data set [15] deals with HCT-116. The data set is described as follows: Induction of cell cycle arrest in human HCT116 cells assessed accumulation at G2/M phase at 10 uM incubated for 48 hrs by propidium iodide staining based flow cytometry (reference value: 11.88%). It counts as functional. The gist of the method: as §5
Data set [16] deals with HCT-116. The data set can be described thus: Induction of cell cycle arrest in human HCT116 cells assessed reduction in accumulation at G1 phase at 5 to 10 uM incubated for 48 hrs by propidium iodide staining based flow cytometry. It counts as functional. Put shortly:
as §5

Data set [17] has as its system HCT-116. The data set is described as follows: Induction of cell cycle arrest in human HCT116 cells assessed reduction in accumulation at S phase at 5 to 10 uM incubated for 48 hrs by propidium iodide staining based flow cytometry. Type of data set: functional. Put shortly:
as §5

The test system of data set [18] is HCT-116. The data set is described as follows: Reduction in alpha-tubulin protein expression in human HCT116 cells at 1 to 10 uM incubated for 48 hrs by Western blot analysis. It counts as functional, cell-based. Put shortly: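 After 48 h treatment, cells lysed in buffer of 100 mM Tris-Cl pH 6.8, 4% SDS, 20% glycerol, 200 mM β-mercaptoethanol, 1 mM PMSF, aprotinin. Lysates spun 12000g for 30 min at 4 °C and protein quantified by BCA. Proteins run on 10% SDS-PAGE, semi-dry transferred to PVDF, probed overnight at 4 °C with anti-α-tubulin 1:1000 and GAPDH 1:1000 loading control, then HRP secondary. ECL detection with densitometry.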
Background: In western blotting, separated proteins are transferred to a membrane and probed.

The species entered for another data set is Danio rerio. The data set can be described thus: Anti-angiogenic activity in zebrafish-guided angiogenesis model assessed as reduction in inter-segmental blood vessels measured at 72 hpf by fluorescence microscopy. It counts as functional. Put shortly:
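Tg(fli-1:EGFP) zebrafish embryos, dechorionated at 24 hpf, 20 per group, kept in embryo water containing compound at 28.5 °C for a further 48 h. All compounds screened first at 50 μM; active ones titrated for minimum effective dose. At 72 hpf embryos anesthetized in 0.016% tricaine and intersegmental vessels imaged by fluorescence microscopy. SU5416 positive control.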

With `COc1cc(CCc2ccccc2Cl)cc(OC)c1O`, the IC50 was 2.13 µM with A549; 2.19 µM in the data set with HepG2; 21.1 µM in the data set on MDA-MB-231; 24.5 µM in the data set with MKN-45; 0.25 µM in the data set on HCT-116 [1]. In data set [2], the viability at 72 h, 50 µM came to 84.4%. Also, the Activity entry was “Dose-dependent effect” in the data set on HCT-116 [3]; “Dose-dependent effect” in the data set on HCT-116 [4]; “Dose-dependent effect” with HCT-116 [5]; 24.8% in the data set on HCT-116 [8]; 34.5% in the data set with HCT-116 [9]; 36.9% in the data set with HCT-116 [10]. The Activity in the data set on HCT-116 [11] was found to be 18.1%; in the data set on HCT-116 [12], 22.4%; with HCT-116 [13], 37.2%; in the data set with HCT-116 [14] it was 85.22%; in the data set with HCT-116 [15], 82.47%. Also, the result in the data set with HCT-116 [6], in the data set on HCT-116 [7], in the data set with HCT-116 [16], with HCT-116 [17] and in the data set with HCT-116 [18] was Active. For the same compound, the MED in the data set listed under Danio rerio was in the range of 0.62 to 1.25 µM.

In general, IC50 refers to the midpoint of a concentration-inhibition curve. Low values mean greater potency in that assay, high ones weaker potency in that assay.
